This is an account of results in ChEMBL document CHEMBL1158758, “Cassane- and norcassane-type diterpenes from Caesalpinia crista of Indonesia and their antimalarial activity against the growth of Plasmodium falciparum” (J Nat Prod, 2005).

The IC50 is the concentration needed to halve the response being measured. A lower IC50 goes with greater potency in that assay.

The assay has as its system Plasmodium falciparum. The experiment in a line: Antimalarial activity against Plasmodium falciparum FCR3/A2. Particulars: FCR-3. The assay is classed as functional, organism-based. In outline:
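P. falciparum FCR-3/A2 clone cultured in vitro in 24-well plates across a wide concentration range of each compound. Compounds held as 10^-2 M DMSO stocks at -20 °C (stock, not final). Daily blood smears tracked parasite growth. IC50 (50% growth inhibition vs untreated control) came from linear regression of concentration–response data.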
`COC(=O)[C@@H]1c2ccoc2C[C@H]2[C@H]1C[C@H](OC(C)=O)[C@@]1(O)C(C)(C)CC[C@H](OC(C)=O)[C@]21C` [CAESALPININ E] came in with an IC50 of 6500 nM.
For the compound `CC(=O)O[C@H]1CC(C)(C)[C@]2(O)CCc3c(cc4occc4c3C)[C@@]2(C)[C@H]1OC(C)=O`, it took 98 nM to reach half-maximal inhibition (IC50).
Under `CC(=O)O[C@H]1CCC(C)(C)[C@]2(O)[C@@H](OC(C)=O)[C@@H]3OC(=O)[C@@H]4c5ccoc5C[C@@H]([C@@H]34)[C@@]12C` [CAESALPININ D] stands 800 nM.
The same measure for `C=C1c2ccoc2C[C@H]2[C@H]1CC[C@@]1(O)C(C)(C)[C@H](OC(C)=O)[C@H](OC(C)=O)[C@H](OC(C)=O)[C@]21C`: 200 nM; for `C=C1c2ccoc2C[C@H]2[C@H]1CC[C@@]1(O)C(C)(C)[C@H](OC(C)=O)C[C@H](OC(C)=O)[C@]21C` [CAESALPININ C]: 760 nM.
The same measure for `CC(=O)O[C@H]1CCC(C)(C)[C@]2(O)C[C@@H]3OC(=O)[C@@H]4c5ccoc5C[C@@H]([C@@H]34)[C@@]12C` [CAESALMIN B]: 800 nM; for `CC(=O)O[C@H]1[C@@H](OC(C)=O)C(C)(C)[C@]2(O)CCc3c(cc4occc4c3C)[C@@]2(C)[C@H]1OC(C)=O`: 6500 nM; for `CC(=O)O[C@H]1[C@@H](OC(C)=O)C(C)(C)[C@]2(O)CC[C@H]3C(=O)c4ccoc4C[C@@H]3[C@@]2(C)[C@H]1OC(C)=O` [3-O-ACETYLNORCAESALPININ A]: 2000 nM.
In the case of `CC(=O)O[C@H]1CCC(C)(C)[C@]2(O)C[C@H](O)[C@H]3C(=O)c4ccoc4C[C@@H]3[C@@]12C` [NORCAESALPININ E], the IC50 is 90 nM.
Under `CC1(C)CC[C@H](O)[C@]2(C)[C@H]3Cc4occc4[C@H]4C(=O)O[C@@H](C[C@@]12O)[C@@H]43` [CAESALMIN G] stands above 10000 nM; under `CC(=O)O[C@H]1CC(C)(C)[C@]2(O)CCc3c(cc(O)c(C=O)c3C)[C@@]2(C)[C@H]1OC(C)=O` [NORCAESALPININ C], 5000 nM.
Regarding `CC(=O)O[C@H]1C[C@@H](OC(C)=O)C(C)(C)[C@]2(O)CC[C@H]3C(=O)c4ccoc4C[C@@H]3[C@@]12C` [NORCAESALPININ B], the IC50 was 260 nM.
`COC(=O)[C@@H]1c2ccoc2C[C@H]2[C@H]1C[C@H](OC(C)=O)[C@@]1(O)C(C)(C)CCC(=O)[C@]21C` [CAESALPININ F] registered an IC50 of 650 nM.
`CC(=O)O[C@H]1C[C@@H](OC(C)=O)C(C)(C)[C@]2(O)CCc3c(cc4occc4c3C)[C@@]12C` [CAESALDEKARINE] returned an IC50 of 4000 nM.
The same measure for `CC(=O)O[C@H]1CC(C)(C)[C@]2(O)CC[C@H]3C(=O)c4ccoc4C[C@@H]3[C@@]2(C)[C@H]1OC(C)=O` [NORCAESALPININ A]: 800 nM; for `COC(=O)[C@@H]1c2ccoc2C[C@H]2[C@H]1[C@@H](OC(C)=O)C[C@@]1(O)C(C)(C)CC[C@H](OC(C)=O)[C@]21C` [ACETOXYBONDUCELLPIN C]: 600 nM.
